Screens (PubChem BioAssay)
TAAR1 agonist – human TAAR1 agonists, primary screen, Fluo-8 calcium fluorescence, CHO RD-HGA16 cells. Trace amine-associated receptor 1 (Homo sapiens), Q96RJ0. activation, % at 3 µM. hit rate 0.99% among 360,000. vehicle wells 0%, saturating PEA agonist 100%;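 active = activation above the mean activation of all test compounds in the run plus 3 SD, cut at about 38% in these data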
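Test system: RD-HGA16 (CHO) cells co-expressing Gα16 and hTAAR1 / Benchmarks: DMSO vehicle as 0%, PEA at EC100 as 100% / Repeats: no replicates (n 1) / Measure: % activation from peak over basal fluorescence ratio, DMSO-to-PEA scaled / Timing: 17-24 h plating, Fluo-8 75 min 37 °C, 30 min RT / Technique: kinetic Fluo-8 calcium fluorescence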
TAAR1 antagonist – human TAAR1 antagonists, primary screen, Fluo-8 calcium fluorescence, CHO RD-HGA16 cells | Trace amine-associated receptor 1 (Homo sapiens), Q96RJ0 | antagonist | inhibition, % at 3 µM | hit rate 1.5% among 360,000 | AID 624466, 2012;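 active = inhibition above a per-plate cutoff, the mean inhibition of test compounds on that plate plus 3 SD, cut at about 49% in these data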;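 note: 0% = DMSO plus EC80 beta-PEA response and 100% = DMSO alone without agonist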
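Test system – hTAAR1-expressing CHO RD-HGA16 cells, Gα16-coupled · Also added – β-PEA at EC80 concentration, post-compound challenge · Compound – 3 µM, single point · Incubation – dye loading 75 min at 37 °C, then 30 min room temperature · Measured by – Fluo-8 intracellular calcium dye fluorescence, real-time kinetic reads · Benchmarks – vehicle and agonist controls · Replicates – singlicate, one well per test compound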
OX1R antag-1 – antagonists of human orexin 1 receptor (OX1R); Orexin/Hypocretin receptor type 1 (Homo sapiens), O43613; OX1R-expressing cells, FRET antagonist read-out; inhibition, % at 6.6 µM; hit rate 1.8% among 330,000; in the data active = inhibition mostly above about 38%, no sharp cut-off; inactive = mostly below about 40%;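 note: 0% = agonist challenge alone and 100% = reference antagonist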
Target sequence (O43613 whole entry, looked up): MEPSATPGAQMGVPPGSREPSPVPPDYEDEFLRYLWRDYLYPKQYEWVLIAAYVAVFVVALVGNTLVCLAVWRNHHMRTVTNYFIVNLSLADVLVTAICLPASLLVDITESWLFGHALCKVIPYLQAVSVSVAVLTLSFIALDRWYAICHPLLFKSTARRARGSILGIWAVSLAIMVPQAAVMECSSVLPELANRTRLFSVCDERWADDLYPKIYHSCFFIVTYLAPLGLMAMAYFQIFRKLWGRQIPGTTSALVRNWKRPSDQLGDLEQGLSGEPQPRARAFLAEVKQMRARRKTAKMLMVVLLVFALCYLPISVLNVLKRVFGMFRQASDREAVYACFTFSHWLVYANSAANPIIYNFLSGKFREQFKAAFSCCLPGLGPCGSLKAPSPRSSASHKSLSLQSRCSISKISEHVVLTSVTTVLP
GPR7 antagonist – GPR7 receptor antagonists, primary screen, cell-based, fluorescence, single concentration | Neuropeptides B/W receptor type 1 (Homo sapiens), P48145 | GPR7-expressing cells, fluorescence antagonist assay | inhibition, % at 4.4 µM | hit rate 1.1% among 290,000; in the data active = inhibition above about 16%, passing the limit was not always enough;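 note: cells stimulated with the agonist NPW; 0% = agonist with vehicle and 100% = vehicle without agonist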
CHO parental Ca – ATP-evoked calcium signal inhibitors, parental CHO, primary screen, counter-screen for OX1R antagonist project, cell-based, fluorescence, Fluo-8 calcium dye; parental CHO-K1, ATP-induced calcium, Fluo-8 fluorescence; inhibition, % at 5.6 µM; hit rate 0.63% among 330,000;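 active = inhibition above that plate's mean sample inhibition plus 3 SD, cut at about 26% in these data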;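 note: 0% = ATP-challenged DMSO wells and 100% = DMSO wells without ATP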
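Assay system: untransfected parental CHO cell line. Also added: ATP agonist challenge. Dosing: one dose, 5.6 µM nominal. Measured by: Fluo-8 fluorescence. Read-out: % inhibition. Benchmarks: ATP wells versus no-ATP DMSO wells. Repeats: no replicates.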
OX1R antag-2 – OX1R (HCRTR1) antagonists, primary screen, fluorescence, CHO/OX1R cells, Fluo-8 calcium, orexin A. Orexin/Hypocretin receptor type 1 (Homo sapiens), O43613. Fluo-8 calcium fluorescence. inhibition, % at 5 µM. hit rate 0.43% among 330,000;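 active = inhibition above its plate's threshold, mean inhibition of all tested compounds on the plate plus 3 SD, cut at about 37% in these data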;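 note: 0% = orexin A challenge wells and 100% = SB-334867-A antagonist wells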
OX1R HTRF conf – OX1R (HCRTR1) antagonists, confirmation, cell-based, HTRF; shares compounds with OX1R antag-1; OX1R-expressing cells, HTRF antagonist assay; inhibition, % at 6.6 µM; hit rate 49% among 1,800; AID 492964, 2010; in the data active = inhibition above about 55%;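 note: CHO cells expressing OX1R stimulated with orexin A at about EC80; 0% = agonist challenge alone and 100% = reference antagonist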
CHO-K1 HTRF cnt – signal inhibition in parental CHO-K1 cells, counter-screen for OX1R antagonist project, cell-based, HTRF. shares compounds with OX1R antag-1. HTRF counterscreen. inhibition, % at 6.6 µM. hit rate 48% among 1,800; in the data active = inhibition above about 17%;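 note: 0% = agonist challenge with vehicle and 100% = vehicle alone without agonist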
Starred values were filed as active, the others as inactive; x = no result shown; + = active, no number; ! = repeats disagree. Hits are enriched below; roughly 4.6% of the tested compounds scored in any of these assays.

SMILES	TAAR1 agonist	TAAR1 antagonist	OX1R antag-1	GPR7 antagonist	CHO parental Ca	OX1R antag-2	OX1R HTRF conf	CHO-K1 HTRF cnt
CC(C)(C)c1ccc(S(=O)(=O)O/N=C2/CCCCC2c2ccc([N+](=O)[O-])cc2[N+](=O)[O-])cc1 (stereo not given)	15	0	115*	-3	8	-15	41	47*
COCC(C)NC(=O)c1ccc2c(c1)S(=O)(=O)c1ccccc1C2=O (stereo not given)	2	0	109*	-20	-4	-4	50	55*
COc1ccc(CCNC(=O)C2CCCCC2C(=O)O)cc1OC (stereo not given)	x	x	6	24	0	1	x	x
C=CCN=C1NC(c2ccc(Cl)cc2)C(C(=O)OC)=C(C)N1C (stereo not given)	0	-12	x	x	x	x	x	x
N#Cc1cc2[nH]c3ccccc3c2[n+](-c2ccc([N+](=O)[O-])cc2)c1N	1	-25	124*	11	-5	4	32	38*
Cc1ccc(NS(=O)(=O)N2CCCCC2)cc1	4	-19	x	x	x	x	x	x
Cc1ccccc1N(CC(=O)NC1CCCCC1)C(=O)CNC(=O)c1cccs1	-2	7	16	-4	-21	-30	x	x
O=C(COC(=O)COc1cccc(Br)c1)NCc1ccc2c(c1)OCO2	0	9	7	x	-9	-11	x	x
Cc1c(C)n(C)c2ccc(C(=O)Nc3cccc4ccccc34)cc12	6	4	85*	-9	-17	10	77*	10
CCN1CCN(S(=O)(=O)c2cc(OCC(=O)NC3CCCCC3)c(C)cc2Cl)CC1	13	0	6	10	-3	-19	x	x
COc1cc(/C=N/NC(N)=O)cc([N+](=O)[O-])c1O	0	-20	91*	-7	-4	3	55*	62*
CCOC(=O)c1csc(-c2ccc([N+](=O)[O-])cc2)n1	0	-15	104*	-3	-5	0	40	44*
Cn1c(SCc2c(Cl)cccc2Cl)nnc1-c1cccs1	2	-3	18	2	-15	-17	x	x
CCOC(=O)c1nnn(-c2ccc([N+](=O)[O-])cc2)c1C	2	-21	111*	-12	2	-7	42	54*
CCOC(=O)c1nn(-c2ccccc2)c(=O)c2c(N)scc12	0	7	108*	-9	-13	-22	31	17*
CCN(CC)S(=O)(=O)N1CCC(C(=O)NCCC2=CCCCC2)CC1	9	-8	28	-5	5	-14	x	x
CC(=O)OCCNc1cc(SC(C)C)c2nonc2c1[N+](=O)[O-]	1	-20	104*	-14	-11	-25	46	72*
Cc1ccc(N2C(=O)N(CC(=O)N3c4ccccc4CC3C)C(=O)C2C)cc1 (stereo not given)	-2	-36	x	x	x	x	x	x
C=CCN1CCS(=O)(=O)N(Cc2ccccc2)[C@@H](C(C)C)C1=O	0	-14	7	x	-16	-9	x	x
CC1(C)CC(=O)C(CC2=C(O)CC(C)(C)CC2=O)=C(O)C1	4	-7	11	19	4	-8	x	x
Cc1ccc(NC(=S)N(Cc2ccco2)C2CCN(C(C)C)CC2)cc1	0	-24	6	-11	-5	7	x	x
C=CCOn1c(=O)c(-c2ccccc2)[n+]([O-])c2ccccc21	0	-3	122*	1	-14	-29	35	47*
COc1ccc2cc(C(N)=O)/c(=N/NC(=O)c3ccco3)oc2c1	2	11	79*	-7	-3	-7	54	11
Cc1cc(F)ccc1NCc1cc2c(cc1[N+](=O)[O-])OCO2	-1	8	85*	-12	-21	-16	29	21*
O=C(c1cccc2nccnc12)N1CCCC(Nc2ccc(F)c(F)c2)C1 (stereo not given)	0	-3	36	-5	-2	-19	x	x
SMILES	TAAR1 agonist	TAAR1 antagonist	OX1R antag-1	GPR7 antagonist	CHO parental Ca	OX1R antag-2	OX1R HTRF conf	CHO-K1 HTRF cnt
COc1ccc(C(=O)NCC2CCN(C(=O)C(=O)c3cccs3)CC2)cc1	1	-1	x	x	x	x	x	x
Cn1c(CSCc2ccc(F)cc2)nnc1SCC(=O)Nc1nccs1	20	35	12	8	-9	-16	x	x
COC(=O)C1(S(=O)(=O)c2cccc3nsnc23)CC1	3	-9	106*	-12	-13	-21	35	36*
O=C(N/N=C/c1cccnc1)c1ccc([N+](=O)[O-])cc1	4	-2	107*	2	-2	-14	37	82*
COCCCNC(=O)CN(c1cc(Cl)ccc1OC)S(=O)(=O)c1ccc(C)c([N+](=O)[O-])c1	4	3	79*	3	-26	9	59*	6
N/C(=N\OC(=O)c1cccc([N+](=O)[O-])c1)c1ccccn1	17	3	97*	-1	-10	-9	45	38*
O=[N+]([O-])c1ccc(S(=O)(=O)NCC2CCCO2)cc1 (stereo not given)	0	7	81*	1	-11	-18	46	47*
Cn1nc(-c2ccccn2)nc2c(=O)n(C)c(=O)nc1-2	7	-14	+	-29	-13	-1	91*	98*
COc1cc(C(=O)NCCNC(=O)c2ccco2)cc(OC)c1OC	1	-36	x	x	x	x	x	x
C/C(=N\NC1=NCCN1)c1ccc(N)c([N+](=O)[O-])c1	5	-4	33	2	-3	-8	x	x
COCc1nnc(NC(=O)CSc2ccc(C)cc2)s1	36	-5	17	13	-11	-15	x	x
CC(=O)Nc1ccc(S(=O)(=O)/N=C2\C(=O)c3ccccc3C([O-])=C2n2cc[n+](-c3ccccn3)c2)cc1	-1	-10	144*	-11	-4	-10	35	38*
CC(C)OCCCNC(=O)c1ccc2c(c1)S(=O)(=O)c1ccccc1C2=O	4	14	85*	-7	-11	-15	45	41*
CC(=O)N(C(C)=O)N1C(=O)c2cccc3c(N4CCOCC4)ccc(c23)C1=O	12	3	119*	-6	7	-6	34	40*
